Test results published in ChEMBL document CHEMBL2440001, “Design and synthesis of novel 3,5-bis-N-(aryl/heteroaryl) carbamoyl-4-aryl-1,4-dihydropyridines as small molecule BACE-1 inhibitors” (Bioorg Med Chem, 2013).
Peptide text beside a SMILES is read from it. * marks the point of attachment. X1 = C[C@H](NC[C@H](C)N*)C(=O)N[C@@H](CCC(=O)O)C(=O)N[C@@H](Cc1ccccc1)C(=O)O

Columns and labels:
Beta-secretase 1 [1] = target: T1, Beta-secretase 1 (Homo sapiens, UniProt P56817); assay: Inhibition of recombinant human BACE-1 using SEVNLDAEFK as substrate at 50 uM after 90 mins by FRET assay
Beta-secretase 1 [2] = target: T1, Beta-secretase 1; assay: Inhibition of recombinant human BACE-1 using SEVNLDAEFK as substrate at 10 uM after 90 mins by FRET assay
Cavia porcellus = organism: Cavia porcellus; assay: Antagonist activity at calcium channel albino guinea pig ileal longitudinal smooth muscle assessed as inhibition of KCl-induced contraction
Method in brief: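 Fasted guinea-pig ileal longitudinal smooth muscle, 2 cm segments under 0.5 g resting tension, contracted with 40 mM KCl. Compounds were added cumulatively, and relaxation was expressed as percent of control. IC30 (30% relaxation) was read graphically from the curves.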

Beta-secretase 1 [3] = target: T1, Beta-secretase 1; assay: Inhibition of recombinant human BACE-1 using SEVNLDAEFK as substrate after 90 mins by FRET assay

T1 sequence (P56817 whole entry): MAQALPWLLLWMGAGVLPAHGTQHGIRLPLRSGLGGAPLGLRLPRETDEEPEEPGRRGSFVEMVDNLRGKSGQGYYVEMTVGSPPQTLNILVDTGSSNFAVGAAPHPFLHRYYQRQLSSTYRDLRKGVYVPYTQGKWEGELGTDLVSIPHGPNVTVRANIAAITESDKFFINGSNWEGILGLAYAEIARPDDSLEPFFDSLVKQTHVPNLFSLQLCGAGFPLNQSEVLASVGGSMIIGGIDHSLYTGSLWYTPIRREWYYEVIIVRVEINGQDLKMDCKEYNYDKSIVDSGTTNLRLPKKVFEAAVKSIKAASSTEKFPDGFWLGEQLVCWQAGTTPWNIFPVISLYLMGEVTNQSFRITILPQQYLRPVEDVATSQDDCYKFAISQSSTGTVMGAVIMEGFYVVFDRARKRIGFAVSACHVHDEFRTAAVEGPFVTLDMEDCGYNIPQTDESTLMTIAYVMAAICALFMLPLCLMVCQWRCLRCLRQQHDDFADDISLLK

Structure (SMILES) | inhibition (Beta-secretase 1 [1]) | inhibition (Beta-secretase 1 [2]) | IC15 (Cavia porcellus) | IC50 (Beta-secretase 1 [3]) | IC30 (Cavia porcellus)
CC1=C(C(=O)Nc2cc(C)on2)C(c2ccccc2[N+](=O)[O-])C(C(=O)Nc2cc(C)on2)=C(C)N1 | 54% | 12.7% | – | – | –
CC1=C(C(=O)Nc2nc3ccccc3s2)C(c2ccccc2[N+](=O)[O-])C(C(=O)Nc2nc3ccccc3s2)=C(C)N1 | 87.2% | 65.6% | 6.47 ×10⁻⁷ M | 4.27 µM | –
CC1=C(C(=O)Nc2cc(C)on2)C(c2ccc[nH]2)C(C(=O)Nc2cc(C)on2)=C(C)N1 | 57.4% | 24.1% | – | – | –
CC1=C(C(=O)Nc2nccs2)C(c2ccc([N+](=O)[O-])cc2)C(C(=O)Nc2nccs2)=C(C)N1 | 46.8% | 28.1% | – | – | –
CC1=C(C(=O)Nc2nc3ccccc3s2)C(c2ccccc2)C(C(=O)Nc2nc3ccccc3s2)=C(C)N1 | – | 44.9% | – | – | –
COC(=O)C1=C(C)NC(C)=C(C(=O)OC)C1c1ccccc1[N+](=O)[O-] | – | – | 0.00202 µM | – | 0.00927 µM
CC1=C(C(=O)Nc2nc3ccccc3s2)C(c2cccc([N+](=O)[O-])c2)C(C(=O)Nc2nc3ccccc3s2)=C(C)N1 | 56.2% | 49.4% | – | – | –
CC1=C(C(=O)Nc2nc(C)cs2)C(c2cccc([N+](=O)[O-])c2)C(C(=O)Nc2nc(C)cs2)=C(C)N1 | 70.4% | 34.8% | – | – | –
CC1=C(C(=O)Nc2cc(C)on2)C(c2cccc([N+](=O)[O-])c2)C(C(=O)Nc2cc(C)on2)=C(C)N1 | – | 11.6% | – | – | –
CC1=C(C(=O)Nc2nc3ccccc3s2)C(c2ccc([N+](=O)[O-])cc2)C(C(=O)Nc2nc3ccccc3s2)=C(C)N1 | 90.8% | 49.8% | – | – | –
CC1=C(C(=O)Nc2nc(C)cs2)C(c2ccco2)C(C(=O)Nc2nc(C)cs2)=C(C)N1 | 95.1% | 66.4% | 2.26 µM | 6.78 µM | –
CC1=C(C(=O)Nc2cc(C)on2)C(c2ccc([N+](=O)[O-])cc2)C(C(=O)Nc2cc(C)on2)=C(C)N1 | 43% | 23.5% | – | – | –
COc1ccc(C2C(C(=O)Nc3nc(C)cs3)=C(C)NC(C)=C2C(=O)Nc2nc(C)cs2)cc1 | 86.3% | 44.4% | – | – | –
CCOc1ccc2nc(NC(=O)C3=C(C)NC(C)=C(C(=O)Nc4nc5ccc(OCC)cc5s4)C3c3cccc([N+](=O)[O-])c3)sc2c1 | 94% | 49.1% | – | – | –
CC1=C(C(=O)Nc2nc(C)cs2)C(c2ccccc2[N+](=O)[O-])C(C(=O)Nc2nc(C)cs2)=C(C)N1 | 95% | 69.4% | 1.82 µM | 4.66 µM | –
CC(C)C[C@H](NC(=O)[C@H](CC(N)=O)NC(=O)[C@@H](NC(=O)[C@@H](N)CCC(=O)O)C(C)C)C(=O)N[C@@H](C)CN[C@@H](C)C(=O)N[C@@H](CCC(=O)O)C(=O)N[C@@H](Cc1ccccc1)C(=O)O (H-EVNL-X1) | – | – | – | 0.003 µM | –
CC1=C(C(=O)Nc2nc(C)cs2)C(c2ccc([N+](=O)[O-])cc2)C(C(=O)Nc2nc(C)cs2)=C(C)N1 | 88% | 77.2% | 4.63 µM | 4.21 µM | –
